According to ChEMBL document CHEMBL4251566 (Eur J Med Chem, 2018):
pIC50: −log10 of the molar value.

Assays:
[1] = target: Tyrosine-protein kinase BTK (Homo sapiens, UniProt Q06187); assay: Inhibition of BTK phosphorylation in human NAMALWA cells after 48 hrs by immunoblot analysis; type: cell-based
Outline: (§1)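 Namalwa cells were treated with 1, 5 or 10 µM for 48 h. Lysates were cleared at 14,000 g for 15 min at 4 °C, and 50 µg of protein was run on 8–12% SDS-PAGE and transferred to PVDF. Membranes were blocked in 5% milk for 2 h and incubated with primary antibody overnight at 4 °C. Detection was by ECL, with band IOD normalized to β-actin.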

[2] = target: T1, Tyrosine-protein kinase JAK3 (Homo sapiens) (UniProt P52333); assay: Inhibition of JAK3 in human NAMALWA cells assessed as reduction in STAT3 phosphorylation after 48 hrs by immunoblot analysis; type: cell-based; outline: as §1
T1 sequence (whole entry): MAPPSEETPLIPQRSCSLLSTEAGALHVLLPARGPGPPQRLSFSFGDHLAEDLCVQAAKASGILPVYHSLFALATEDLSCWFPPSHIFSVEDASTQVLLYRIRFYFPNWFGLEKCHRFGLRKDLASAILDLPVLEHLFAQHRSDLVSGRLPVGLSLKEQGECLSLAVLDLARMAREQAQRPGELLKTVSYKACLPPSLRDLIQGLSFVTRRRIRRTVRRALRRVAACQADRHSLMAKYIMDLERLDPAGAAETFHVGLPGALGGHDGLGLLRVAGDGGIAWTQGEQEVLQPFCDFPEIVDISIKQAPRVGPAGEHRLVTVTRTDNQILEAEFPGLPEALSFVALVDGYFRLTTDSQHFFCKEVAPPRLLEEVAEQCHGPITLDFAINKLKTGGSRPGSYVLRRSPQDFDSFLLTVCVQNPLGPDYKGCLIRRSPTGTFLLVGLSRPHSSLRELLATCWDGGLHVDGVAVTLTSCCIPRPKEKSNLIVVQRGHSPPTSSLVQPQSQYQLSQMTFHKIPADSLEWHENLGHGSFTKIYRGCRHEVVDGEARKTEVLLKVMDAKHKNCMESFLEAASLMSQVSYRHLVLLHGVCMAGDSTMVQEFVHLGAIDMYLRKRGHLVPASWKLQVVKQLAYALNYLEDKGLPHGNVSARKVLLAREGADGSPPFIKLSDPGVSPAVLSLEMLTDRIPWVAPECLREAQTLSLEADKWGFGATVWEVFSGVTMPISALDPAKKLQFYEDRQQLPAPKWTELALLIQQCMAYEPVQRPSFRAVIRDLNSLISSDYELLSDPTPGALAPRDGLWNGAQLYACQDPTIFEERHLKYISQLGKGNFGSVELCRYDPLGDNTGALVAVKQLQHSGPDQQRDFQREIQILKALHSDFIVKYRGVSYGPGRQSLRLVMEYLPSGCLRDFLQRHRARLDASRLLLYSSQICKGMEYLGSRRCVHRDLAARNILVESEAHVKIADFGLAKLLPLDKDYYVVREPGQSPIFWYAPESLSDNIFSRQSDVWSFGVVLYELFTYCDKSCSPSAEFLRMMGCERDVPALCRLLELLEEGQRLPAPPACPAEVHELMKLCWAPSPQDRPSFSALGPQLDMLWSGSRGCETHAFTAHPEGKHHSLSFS

Ramos [3] = assay: Antiproliferative activity against human Ramos cells assessed as inhibition of cell viability at 20 uM after 72 hrs by CCK-8 assay; type: functional
Outline: (§2)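 CCK-8 viability assay. Cells were seeded at 3000/well in RPMI-1640 with 10% FBS at 37 °C, 5% CO2, for 4 h before treatment. Exposure was 72 h at five concentrations (1.25, 5, 10, 20, 40 µM), each in five replicates. Absorbance was read at 450 nm. IC50 came from dose-response curves, as the mean of at least three separate experiments.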

Ramos [4] = assay: Induction of apoptosis in human Ramos cells assessed as early apoptotic cells at 5 uM after 72 hrs by Annexin V-FITC/propidium iodide staining based flow cytometry (reference value: 0.0%); type: functional
NAMALVA = assay: Antiproliferative activity against human NAMALWA cells after 72 hrs by CCK-8 assay; type: functional, cell-based; outline: as §2
Mus musculus = assay: Toxicity in CB17/SCID mouse xenografted with Ramos cells assessed as change in body weight at 60 mg/kg, po qd for 14 days; type: organism-based; details: in vivo, 336 h
Outline: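 Female CB17/SCID mice, 5–6 weeks old and 20–25 g, received 3×10⁶ Ramos cells in 0.1 mL PBS subcutaneously in the right axilla. From day 3 after implantation, dosing was oral at 30 or 60 mg/kg for 14 days; vehicle controls got oral 25% PEG-400. Tumor volume was A×B²/2 from caliper diameters. Tumor weight was taken at sacrifice, and body weight was tracked. n = 5.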

Ramos [5] = assay: Induction of apoptosis in human Ramos cells assessed as total apoptosis rate at 5 uM after 72 hrs by Annexin V-FITC/propidium iodide staining based flow cytometry relative to control
Raji = assay: Antiproliferative activity against human Raji cells after 72 hrs by CCK-8 assay; type: functional, cell-based; outline: as §2
Ramos [6] = assay: Induction of apoptosis in human Ramos cells assessed as total apoptosis rate at 10 uM after 72 hrs by Annexin V-FITC/propidium iodide staining based flow cytometry relative to control
Ramos [7] = assay: Induction of apoptosis in human Ramos cells assessed as late apoptotic cells at 5 uM after 72 hrs by Annexin V-FITC/propidium iodide staining based flow cytometry (reference value: 0.5%); type: functional
Ramos [8] = assay: Induction of apoptosis in human Ramos cells assessed as total apoptosis rate at 20 uM after 72 hrs by Annexin V-FITC/propidium iodide staining based flow cytometry relative to control
Ramos [9] = assay: Induction of apoptosis in human Ramos cells assessed as viable cells at 20 uM after 72 hrs by Annexin V-FITC/propidium iodide staining based flow cytometry (reference value: 98.7%); type: functional; details: read-out: Activity

Sequence of Tyrosine-protein kinase BTK (Q06187 whole entry): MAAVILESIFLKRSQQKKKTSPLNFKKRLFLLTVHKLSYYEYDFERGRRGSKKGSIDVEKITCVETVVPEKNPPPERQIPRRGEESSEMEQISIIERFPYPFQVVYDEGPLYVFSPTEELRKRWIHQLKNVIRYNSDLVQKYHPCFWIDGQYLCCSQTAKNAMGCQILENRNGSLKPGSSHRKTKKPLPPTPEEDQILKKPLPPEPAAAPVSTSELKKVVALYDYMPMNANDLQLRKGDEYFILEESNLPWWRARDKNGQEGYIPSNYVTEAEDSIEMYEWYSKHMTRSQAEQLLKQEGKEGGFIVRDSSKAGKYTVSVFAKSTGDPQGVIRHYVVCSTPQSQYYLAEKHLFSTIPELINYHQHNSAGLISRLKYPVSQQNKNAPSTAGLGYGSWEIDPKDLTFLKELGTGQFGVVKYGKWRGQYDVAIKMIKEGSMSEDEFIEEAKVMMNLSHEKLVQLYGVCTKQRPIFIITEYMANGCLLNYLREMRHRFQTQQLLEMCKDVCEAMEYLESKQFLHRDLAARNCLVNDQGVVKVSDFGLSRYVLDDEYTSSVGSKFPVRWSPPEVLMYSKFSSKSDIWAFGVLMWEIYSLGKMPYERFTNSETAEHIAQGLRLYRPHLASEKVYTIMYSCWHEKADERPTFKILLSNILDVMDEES

SMILES	inhibition [1]	inhibition [2]	inhibition at 20 µM (Ramos [3])	Activity (Ramos [4])	pIC50 (NAMALVA)	Activity (Mus musculus)	Activity (Ramos [5])	pIC50 (Raji)	Activity (Ramos [6])	Activity (Ramos [7])	Activity (Ramos [8])	viability at 20 µM (Ramos [9])
C=CC(=O)Nc1cccc(Nc2nc(Nc3ccc(OCCCN4CCOCC4)cc3)ncc2Cl)c1	Dose-dependent effect	Dose-dependent effect	91%	50.8%	5.08	<= 5%	59%	5.03	77.2%	8.2%	80.2%	16.3%
C=CC(=O)Nc1cccc(Nc2nc(Nc3ccc(OCC(=O)N4CCOCC4)c(Cl)c3)ncc2Cl)c1	Dose-dependent effect	Dose-dependent effect	91%	54.8%	5.19	<= 5%	61.8%	5.05	69.9%	7%	79.5%	20.1%
